According to ChEMBL document CHEMBL1156269, “Biological and biophysical properties of the histone deacetylase inhibitor suberoylanilide hydroxamic acid are affected by the presence of short alkyl groups on the phenyl ring” (J Med Chem, 2010):
Active and inactive are the calls of the source. No cut-off for these calls is given here.

Tested on: Caco-2
Assay: Induction of P21WAF1 gene expression in human Caco-2 cells at 5 uM after 24 hrs by Western blotting
Assay type: functional, cell-based
Procedure, shortened: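 Caco-2 cells were plated at 3×10⁵/well one day before treatment, then exposed for 24 h at 1 or 5 μM. Cells were scraped into PBS and protein was quantified. Equal protein was run on 12% SDS-PAGE and transferred to nitrocellulose. Blots were probed with mouse anti-p21 (1/1000, milk buffer) and an HRP secondary, with chemiluminescent detection; actin served as loading check.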

For `O=C(CCCCCCC(=O)Nc1ccccc1)NO`, the Activity was “inactive”.
